Data on 42 molecules can be found in ChEMBL document CHEMBL1250461, “Synthesis, binding and bioactivity of gamma-methylene gamma-lactam ecdysone receptor ligands: advantages of QSAR models for flexible receptors” (Bioorg Med Chem, 2010).

Data set [1] in a line: Binding affinity to Bovicola ovis recombinant ecdysone receptor ligand binding domain after 3 hrs by fluorescence polarization assay. The method in brief:
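B. ovis EcR_DEF/USP_DEF LBD heterodimer, co-expressed from baculovirus and purified by IMAC (2.51 mg/mL final). Competes with 36 nM fluorescein–inokosterone A conjugate in 50 mM sodium phosphate, 100 mM NaCl, pH 7.4 with 0.5 mg/mL BSA and 3% v/v DMSO. Compound range 3 nM–3 mM final. Incubated overnight at 4 °C, then 3 h at room temperature before polarisation (mP) read. Triplicate; IC50 from mean.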

Data set [2] can be described thus: Toxicity in Bovicola ovis assessed as mortality after 9 days. To be noted: 216 h.
In a further data set the target is T1, Ecdysone receptor (Lucilia cuprina, UniProt O18531).
T1 sequence (O18531 whole entry): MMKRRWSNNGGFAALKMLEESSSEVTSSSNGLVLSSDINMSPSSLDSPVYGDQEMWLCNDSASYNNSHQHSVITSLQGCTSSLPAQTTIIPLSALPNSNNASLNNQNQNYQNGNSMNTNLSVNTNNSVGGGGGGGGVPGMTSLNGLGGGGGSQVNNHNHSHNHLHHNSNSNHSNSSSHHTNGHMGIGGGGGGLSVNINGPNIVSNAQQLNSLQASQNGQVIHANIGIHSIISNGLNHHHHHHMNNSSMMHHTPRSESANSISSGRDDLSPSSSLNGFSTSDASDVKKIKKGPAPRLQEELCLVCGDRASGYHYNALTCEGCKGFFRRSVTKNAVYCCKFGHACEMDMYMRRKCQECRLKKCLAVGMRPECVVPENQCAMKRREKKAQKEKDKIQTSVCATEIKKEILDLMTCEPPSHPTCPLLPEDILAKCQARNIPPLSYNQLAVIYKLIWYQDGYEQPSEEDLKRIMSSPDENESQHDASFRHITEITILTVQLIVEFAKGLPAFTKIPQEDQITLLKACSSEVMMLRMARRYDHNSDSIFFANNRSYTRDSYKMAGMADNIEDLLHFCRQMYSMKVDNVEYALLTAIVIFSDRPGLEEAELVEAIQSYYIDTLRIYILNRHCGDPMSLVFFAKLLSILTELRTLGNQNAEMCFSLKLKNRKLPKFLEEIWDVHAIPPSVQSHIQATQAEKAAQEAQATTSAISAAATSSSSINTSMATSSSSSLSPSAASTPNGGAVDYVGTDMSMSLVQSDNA
Briefly: Binding affinity to Lucilia cuprina recombinant ecdysone receptor ligand binding domain after 3 hrs by fluorescence polarization assay. A digest of the protocol: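 L. cuprina EcR_DEF/USP_DEF LBD heterodimer, baculovirus co-expressed and IMAC-purified, used at 1.14 mg/mL. Fluorescence polarisation competition against 36 nM fluorescein–inokosterone A conjugate, with 0.5 mg/mL BSA and 3% v/v DMSO in 50 mM sodium phosphate/100 mM NaCl, pH 7.4. Test range 3 nM–3 mM final. Overnight at 4 °C, then 3 h re-equilibration at room temperature, mP read. Triplicate on one plate; IC50 from mean.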

In brackets after ≈: the same amount, converted by molar mass.

Take `C=C1C(CC)=C(C#N)C(=O)N1c1cc(Cl)ccc1C(C)(C)C`: the results for the IC50 (in data set [1]; on Ecdysone receptor) were 15 µM and 11 µM, respectively. Also, the LC50 in data set [2] was found to be 190 µg/mL (≈ 604 µM).

Take `C=C1C(CC)=C(C#N)C(=O)N1c1cc(Cl)c(Cl)cc1Cl`: the figures for the 50% inhibitory concentration (IC50) (in data set [1]; on Ecdysone receptor) were 5.5 µM and 7.25 µM, respectively. As to `C=C1C(CCC)=C(C#N)C(=O)N1c1cc(Cl)ccc1Cl`, the half-inhibitory concentration (IC50) in data set [1] worked out at 8.5 µM. In addition, in data set [2], the LC50 was determined as 66 µg/mL (≈ 215 µM). `C=C1C(C)=C(C#N)C(=O)N1N1CCCCC1`: the IC50 in data set [1] was 125 µM. Also, in data set [2], the LC50 is 244 µg/mL (≈ 1120 µM). For `C=C1C(C)=C(C#N)C(=O)N1c1ccc(Cl)cn1`, the IC50 in data set [1] turned out to be 95 µM. Consider `C=C1C(C)=C(C#N)C(=O)N1c1ncc(Cl)cc1Cl`, for which the IC50 in data set [1] came to 45 µM. As for `C=C1C(C)=C(C#N)C(=O)N1c1cnc2ccccc2c1`, the IC50 in data set [1] is 26 µM. Same read-out and setting: with `C=C1C(C)=C(C#N)C(=O)N1c1nccs1` the figure was 90 µM.

As for `C=C1C(C)=C(C(C)=O)C(=O)N1c1cc(Cl)c(Cl)cc1Cl`, the IC50 in data set [1] was found to be 45 µM. `C=C1C(C)=C(C#N)C(=O)N1c1ccccc1C(F)(F)F`: the IC50 came out at 27.5 µM in data set [1] and 48 µM at Ecdysone receptor.

For `C=C1C(C)=C(C#N)C(=O)N1c1ccc(Cl)c(Cl)c1`, in data set [1], the IC50 stood at 15 µM. Besides, the LC50 in data set [2] was determined as 167 µg/mL (≈ 598 µM). On to `C=C1C(C)=C(C#N)C(=O)N1c1cc(Cl)cc(Cl)c1`, for which the IC50 in data set [1] turned out to be 9.8 µM; on Ecdysone receptor, 27.5 µM. Consider `C=C1C(CC(C)C)=C(C#N)C(=O)N1c1cc(Cl)cc(Cl)c1`, for which the 50% inhibitory concentration (IC50) in data set [1] stood at 5.5 µM. Also, the LC50 in data set [2] was found to be 119 µg/mL (≈ 370 µM). As for `C=C1C(CC(C)C)=C(C#N)C(=O)N1c1cc(C(F)(F)F)cc(C(F)(F)F)c1`, the IC50 in data set [1] was 6.3 µM. Further, the LC50 in data set [2] was determined as 26 µg/mL (≈ 67 µM). For the molecule `C=C1C(CC(C)C)=C(C#N)C(=O)N1c1cc(Cl)c(Cl)cc1Cl`, the concentration for half-maximal inhibition (IC50) is 2.7 µM in data set [1] and 5.5 µM on Ecdysone receptor. The like results for `C=C1C(CC(C)C)=C(C#N)C(=O)N1c1c(C)cc(C)cc1C` were, in that order, 30 µM and 175 µM.

Regarding `C=C1C(c2ccccc2)=C(C#N)C(=O)N1c1c(C)cccc1C(C)C`, the figures for the IC50 (in data set [1]; on Ecdysone receptor) were 43 µM and 55 µM, respectively. Taken in the same sequence, the figures for `C=C1C(C)=C(C#N)C(=O)N1c1cc(C(C)(C)C)ccc1C(C)(C)C` were 5 µM and 6.5 µM. As for `C=C1C(c2ccccc2)=C(C#N)C(=O)N1C1CCCCC1`, the results for the IC50 (in data set [1]; on Ecdysone receptor) were 7.5 µM and 12.5 µM, respectively. Besides, the LC50 in data set [2] was 130 µg/mL (≈ 467 µM). Take `C=C1C(C)=C(C(=O)C(C)C)C(=O)N1c1cc(Cl)c(Cl)cc1Cl`: the IC50 in data set [1] was determined as 16 µM.

As for `C=C1C(C)=C(C(=O)OCC)C(=O)N1c1cc(Cl)c(Cl)cc1Cl`, the IC50 in data set [1] came to 11 µM. `C=C1C(C)=C(C(=O)c2ccccc2)C(=O)N1c1cccc(C(F)(F)F)c1`: the IC50 in data set [1] was determined as 12.5 µM; at Ecdysone receptor, 17.5 µM. Taken in the same sequence, the figures for `C=C1C(C)=C(C#N)C(=O)N1c1c(C(C)C)cccc1C(C)C` were 20.8 µM and 23.5 µM. Take `C=C1C(C)=C(C(=O)c2ccccc2)C(=O)N1c1cc(C(F)(F)F)ccc1Cl`: in data set [1], the IC50 is 18 µM. On the same count and under the same terms, with `C=C1C(C)=C(C(=O)c2ccccc2)C(=O)N1c1c(C)cccc1C(C)C` the figure was 58 µM.

Take `C=C1C(C)=C(C#N)C(=O)N1c1cc(Cl)c(C(C)(C)C)cc1Cl`: the results for the IC50 (in data set [1]; at Ecdysone receptor) were 11.3 µM and 8.5 µM, respectively. With `C=C1C(C)=C(C(=O)c2ccccc2)C(=O)N1c1c(C(C)C)cccc1C(C)C`, in data set [1], the IC50 is 2250 µM. For `C=C1C(C)=C(C(=O)c2ccccc2)C(=O)N1c1cc(Cl)c(Cl)cc1Cl`, the IC50 in data set [1] worked out at 9 µM.

`C=C1C(C)=C(C(=O)c2ccccc2)C(=O)N1c1c(C)cc(C)cc1C`: the IC50 in data set [1] was determined as 44 µM. On to `C=C1C(C)=C(C(=O)Nc2cccc(Cl)c2)C(=O)N1c1cccc(Cl)c1`, for which the results for the IC50 (in data set [1]; at Ecdysone receptor) were 12.5 µM and 250 µM, respectively. For `C=C1C(C(C)C)=C(C#N)C(=O)N1c1ccccc1C(C)(C)C`, the results for the IC50 (in data set [1]; on Ecdysone receptor) were 9.5 µM and 15 µM, respectively.

Regarding `C=C1C(C(C)C)=C(C#N)C(=O)N1c1ccc(Cl)cc1C(C)(C)C`, the IC50 in data set [1] was 6.5 µM; on Ecdysone receptor, 42 µM. For `C=C1C(C(C)C)=C(C#N)C(=O)N1c1c(C)cccc1C(C)C`, the values for the IC50 (in data set [1]; at Ecdysone receptor) were 27.5 µM and 47 µM, respectively.

`C=C1C(C(C)C)=C(C#N)C(=O)N1c1c(C)cc(Cl)cc1Cl`: the IC50 in data set [1] was determined as 62.5 µM; on Ecdysone receptor it was 480 µM. In the case of `C=C1C(CCCC)=C(C#N)C(=O)N1c1cccc(Cl)c1C`, the results for the IC50 (in data set [1]; at Ecdysone receptor) were 4.3 µM and 8.3 µM, respectively. The LC50 in data set [2] stood at 175 µg/mL (≈ 582 µM). Regarding `C=C1C(CCCC)=C(C#N)C(=O)N1c1cc(Cl)ccc1C`, the IC50 turned out to be 6 µM in data set [1] and 12.5 µM on Ecdysone receptor. The like results for `C=C1C(CCCC)=C(C#N)C(=O)N1c1cc(Cl)ccc1C(C)(C)C` were, in that order, 4 µM and 5.5 µM.

`C=C1C(CCCC)=C(C#N)C(=O)N1c1c(C)cccc1Cl`: the IC50 was determined as 6 µM in data set [1] and 56 µM at Ecdysone receptor. Regarding `C=C1C(CCCC)=C(C#N)C(=O)N1c1c(C)cccc1CC`, the IC50 in data set [1] came out at 46 µM; on Ecdysone receptor, 33 µM. `C/C=C1\C(C)=C(C#N)C(=O)N1c1c(Cl)cc(Cl)cc1Cl` (mixture of isomers): in data set [1], the IC50 came to 85 µM. On to `CC(C)(O)CC[C@@H](O)[C@](C)(O)[C@H]1CC[C@@]2(O)C3=CC(=O)[C@@H]4C[C@@H](O)[C@@H](O)C[C@]4(C)[C@H]3CC[C@]12C` [20-HYDROXYECDYSONE], for which the IC50 is 24 µM in data set [1] and 5.5 µM on Ecdysone receptor.

In the case of `CC(C)CC[C@@H](O)[C@](C)(O)[C@H]1CC[C@@]2(O)C3=CC(=O)[C@@H]4C[C@@H](O)[C@@H](O)C[C@]4(C)[C@H]3CC[C@]12C` [PONASTERONE A], the IC50 in data set [1] turned out to be 1.1 µM; on Ecdysone receptor it was 0.9 µM.
